Results: ChEMBL document CHEMBL1136016, “Synthesis, biological activity, and molecular modeling investigation of new pyrazolo[4,3-e]-1,2,4-triazolo[1,5-c]pyrimidine derivatives as human A(3) adenosine receptor antagonists” (J Med Chem, 2002)

Columns and labels:
Adenosine receptor A1 [1] = target: T1, Adenosine receptor A1 (Homo sapiens, UniProt P30542); assay: Displacement of [3H]DPCPX from human Adenosine A1 receptor expressed in CHO cells; assay type: cell-based
T1 sequence (P30542 whole entry): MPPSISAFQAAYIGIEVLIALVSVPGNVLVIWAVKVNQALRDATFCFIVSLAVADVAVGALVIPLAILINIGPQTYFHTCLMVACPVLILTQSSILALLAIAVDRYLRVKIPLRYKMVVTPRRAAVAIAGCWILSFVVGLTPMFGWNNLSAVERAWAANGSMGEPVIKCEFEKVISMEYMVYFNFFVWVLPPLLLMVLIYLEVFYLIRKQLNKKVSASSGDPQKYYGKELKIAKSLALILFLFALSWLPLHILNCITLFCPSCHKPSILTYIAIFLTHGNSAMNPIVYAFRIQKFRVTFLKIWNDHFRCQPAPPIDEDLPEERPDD
Summary of the method: (§1)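 Human recombinant A1 receptor in CHO cell membranes, resuspended in 50 mM Tris HCl pH 7.4. Displacement run 120 min at 25 °C with 1 nM [3H]DPCPX, 50 µg protein per assay, and at least six to eight test concentrations. Nonspecific binding defined with CHA. Bound and free separated on glass-fiber filters; filter radioactivity counted. n = 3-6.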

Adenosine receptor A2b [2] = target: T2, Adenosine receptor A2b (Homo sapiens, UniProt P29275); assay: Displacement of [3H]DPCPX binding at human Adenosine A2B receptor expressed in HEK293 cells; assay type: cell-based
T2 sequence (P29275 whole entry): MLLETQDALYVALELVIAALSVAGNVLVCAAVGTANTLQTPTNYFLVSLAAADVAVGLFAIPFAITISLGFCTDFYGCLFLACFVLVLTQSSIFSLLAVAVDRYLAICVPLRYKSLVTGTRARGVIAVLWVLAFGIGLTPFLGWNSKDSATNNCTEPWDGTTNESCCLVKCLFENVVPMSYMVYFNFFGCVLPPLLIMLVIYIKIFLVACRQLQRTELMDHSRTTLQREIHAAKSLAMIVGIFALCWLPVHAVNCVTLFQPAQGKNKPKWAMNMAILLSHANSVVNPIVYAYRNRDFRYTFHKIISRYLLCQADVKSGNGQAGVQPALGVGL
Summary of the method: (§2)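 Membranes from HEK-293 cells with human recombinant A2B receptor. Incubation 60 min at 25 °C in 50 mM Tris HCl, 10 mM MgCl2, 1 mM EDTA, 0.1 mM benzamidine, pH 7.4, with 2 IU/mL adenosine deaminase and 40 nM [3H]DPCPX. At least six to eight test concentrations. Nonspecific binding defined with NECA. n = 3-6.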

[3] = target: Adenosine receptors; A1 & A3 (Homo sapiens) (UniProt P30542+P0DMS8); assay: Selectivity ratio (hA1/hA3); assay type: protein assay
Adenosine receptor A3 [4] = target: T3, Adenosine receptor A3 (Homo sapiens, UniProt P0DMS8); assay: Displacement of […] from human Adenosine A3 receptor expressed in CHO cells; assay type: cell-based
T3 sequence (P0DMS8 whole entry): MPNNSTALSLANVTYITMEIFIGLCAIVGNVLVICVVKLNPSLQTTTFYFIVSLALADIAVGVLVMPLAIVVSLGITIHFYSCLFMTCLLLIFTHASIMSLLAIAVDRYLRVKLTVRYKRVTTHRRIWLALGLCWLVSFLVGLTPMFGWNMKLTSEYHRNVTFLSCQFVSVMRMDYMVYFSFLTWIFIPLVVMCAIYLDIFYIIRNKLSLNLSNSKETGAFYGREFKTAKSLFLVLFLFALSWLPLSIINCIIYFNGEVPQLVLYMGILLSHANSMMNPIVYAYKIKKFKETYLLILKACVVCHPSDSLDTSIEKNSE
Summary of the method: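 Membranes of CHO cells stably expressing human A3 receptor (50 µg protein/assay), incubated in duplicate with 1 nM [3H]MRE3008-F20 in 50 mM Tris HCl, 10 mM MgCl2 (pH 7.4) and six to eight ligand concentrations, 120 min at 4 °C. Nonspecific binding was set with 1 µM MRE3008-F20. Separation was by GF/B filtration and scintillation counting; n = 3-6.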

[5] = target: Adenosine receptors; A2b & A3 (Homo sapiens) (UniProt P29275+P0DMS8); assay: Selectivity ratio (h2B/hA3); assay type: protein assay
Adenosine receptor A2a [6] = target: T4, Adenosine receptor A2a (Homo sapiens, UniProt P29274); assay: Displacement of [3H]SCH-58261 from human Adenosine A2A receptor expressed in CHO cells; assay type: cell-based
T4 sequence (P29274 whole entry): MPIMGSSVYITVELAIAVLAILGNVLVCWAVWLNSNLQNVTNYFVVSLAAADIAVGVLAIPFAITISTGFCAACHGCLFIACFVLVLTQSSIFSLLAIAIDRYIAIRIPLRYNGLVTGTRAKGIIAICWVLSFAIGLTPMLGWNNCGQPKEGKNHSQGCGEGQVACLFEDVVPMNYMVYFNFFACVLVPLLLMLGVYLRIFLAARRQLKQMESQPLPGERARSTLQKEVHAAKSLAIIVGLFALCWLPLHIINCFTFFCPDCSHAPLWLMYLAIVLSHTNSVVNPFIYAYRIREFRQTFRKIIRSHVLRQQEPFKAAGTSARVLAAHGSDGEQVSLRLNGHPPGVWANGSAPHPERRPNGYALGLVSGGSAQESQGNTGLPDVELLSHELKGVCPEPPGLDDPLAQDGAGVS
Summary of the method: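 Membranes from CHO cells expressing the human receptor (50 µg protein) with [3H]SCH58261 and six to eight competitor concentrations. Incubated 60 min at 25 °C. Nonspecific binding was set with NECA.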

Adenosine receptor A3 [7] = target: T3, Adenosine receptor A3; assay: Inhibition of IB-MECA agonist-mediated cAMP production in membranes of CHO cells expressing human Adenosine A3 receptor; assay type: functional, cell-based
Summary of the method: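 Human A3-CHO membranes (in 50 mM Tris HCl, 10 mM MgCl2, 1 mM EDTA, pH 7.4) were preincubated for 10 min at 37 °C with 5 µM GTP, 0.5 mM Ro 20-1724 and 2.0 IU/mL adenosine deaminase. IB-MECA (100 nM) or antagonist was then added with 1 mM ATP and forskolin for 10 min. The reaction was stopped by 2 min boiling. cAMP was measured by [3H]cAMP competitive protein binding using beef adrenal binding protein, 150 min at 4 °C.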

Adenosine receptor A2a [8] = target: T4, Adenosine receptor A2a; assay: Displacement of [3H]SCH-58261 from human Adenosine A2A receptor expressed in HEK293 cells; assay type: cell-based
Adenosine receptor A1 [9] = target: T1, Adenosine receptor A1; assay: Displacement of [3H]DPCPX from human Adenosine A1 receptor expressed in CHO cells; range 436-810; assay type: cell-based; summary of the method: as §1
Adenosine receptor A3 [10] = target: T3, Adenosine receptor A3; assay: Inhibition of IB-MECA agonist-mediated cAMP production in CHO cell membranes expressing human Adenosine A3 receptor; range 130-279; assay type: functional, cell-based
Adenosine receptor A3 [11] = target: T3, Adenosine receptor A3; assay: Displacement of [3H]MRE3008-F20 from human Adenosine A3 receptor expressed in HEK cells; range 19-34; assay type: cell-based, HEK293
Adenosine receptor A3 [12] = target: T3, Adenosine receptor A3; assay: biochemical
Adenosine receptor A1 [13] = target: T1, Adenosine receptor A1; assay: Displacement of [3H]DPCPX from human Adenosine A1 receptor expressed in CHO cells; range 294-480; assay type: cell-based
Adenosine receptor A2a [14] = target: T4, Adenosine receptor A2a; assay: Displacement of [3H]SCH-58261 from human Adenosine A2A receptor expressed in HEK293 cells; range 34-50; assay type: cell-based
Adenosine receptor A2b [15] = target: T2, Adenosine receptor A2b; assay: Displacement of [3H]DPCPX from human Adenosine A2B receptor expressed in HEK293 cells; range 140-186; assay type: cell-based; summary of the method: as §2
Adenosine receptor A3 [16] = target: T3, Adenosine receptor A3; assay: Displacement of [3H]MRE3008-F20 binding at human Adenosine A3 receptor expressed in HEK cells; range 0.82-1.02; assay type: cell-based, HEK293
Adenosine receptor A2b [17] = target: T2, Adenosine receptor A2b; assay: Displacement of [3H]DPCPX from human Adenosine A2B receptor expressed in HEK293 cells; range 88-165; assay type: cell-based; summary of the method: as §2
Adenosine receptor A2a [18] = target: T4, Adenosine receptor A2a; assay: Displacement of [3H]SCH-58261 from human Adenosine A2A receptor expressed in HEK293 cells; […]; assay type: cell-based
Adenosine receptor A1 [19] = target: T1, Adenosine receptor A1; assay: Displacement of [3H]DPCPX from human Adenosine A1 receptor expressed in CHO cells; range 222-400; assay type: cell-based; summary of the method: as §1

Row | Ki (Adenosine receptor A1 [1]) [nM] | Ki (Adenosine receptor A2b [2]) [nM] | Ratio [3] | Ki (Adenosine receptor A3 [4]) [nM] | Ratio [5] | Ki (Adenosine receptor A2a [6]) [nM] | Compound | other results
1 | 1210 | 305 | 1500 | 0.81 | 377 | 1110 | CCCn1cc2c(nc(NC(=O)Nc3ccc([N+](=O)[O-])cc3)n3nc(-c4ccco4)nc23)n1 | 
2 |  |  | 5480 |  | 1300 |  | COc1ccc(NC(=O)Nc2nc3nn(C)cc3c3nc(-c4ccco4)nn23)cc1 | 
3 | 1110 | 180 | 2590 | 0.43 | 419 | 695 | Cn1cc2c(nc(NC(=O)Nc3ccc([N+](=O)[O-])cc3)n3nc(-c4ccco4)nc23)n1 | IC50 (Adenosine receptor A3 [7]): 5.5 nM
4 |  | > 10000 | > 400 |  | > 400 |  | Cn1cc2c(nc(NC(=O)Nc3ccc(S(=O)(=O)O)cc3)n3nc(-c4ccco4)nc23)n1 | Ki (Adenosine receptor A2a [8]): 594 nM; Ki (Adenosine receptor A1 [9]): > 10000 nM; IC50 (Adenosine receptor A3 [10]): 190 nM; Ki (Adenosine receptor A3 [11]): 25 nM
5 |  |  | 33 |  | 62.6 |  | CCCn1cc2c(nc(NC(=O)Nc3cccc(Cl)c3)n3nc(-c4ccco4)nc23)n1 | 
6 |  |  | 408 |  | 116 |  | CCCCn1cc2c(nc(NC(=O)Nc3cccc(Cl)c3)n3nc(-c4ccco4)nc23)n1 | 
7 |  |  | 1300 |  | 555 |  | CCCn1cc2c(nc(NC(=O)Nc3ccc(F)cc3)n3nc(-c4ccco4)nc23)n1 | Ki (Adenosine receptor A3 [12]): 0.29 nM; Ki (Adenosine receptor A1 [13]): 376 nM; Ki (Adenosine receptor A2a [14]): 42 nM; Ki (Adenosine receptor A2b [15]): 161 nM
8 | 1130 | 226 | 1740 | 0.65 | 348 | 614 | CCn1cc2c(nc(NC(=O)Nc3ccc([N+](=O)[O-])cc3)n3nc(-c4ccco4)nc23)n1 | 
9 |  |  | 330 |  | 133 |  | CCCCn1cc2c(nc(NC(=O)Nc3ccc(Br)cc3)n3nc(-c4ccco4)nc23)n1 | Ki (Adenosine receptor A3 [16]): 0.91 nM; Ki (Adenosine receptor A2b [17]): 121 nM; Ki (Adenosine receptor A2a [18]): 66 nM; Ki (Adenosine receptor A1 [19]): 300 nM
10 |  |  | 155 |  | 93.7 |  | CCn1cc2c(nc(NC(=O)Nc3cccc(Cl)c3)n3nc(-c4ccco4)nc23)n1 | 
